The record followed here is ChEMBL document CHEMBL1671701, “Discovery of potent small-molecule inhibitors of multidrug-resistant Plasmodium falciparum using a novel miniaturized high-throughput luciferase-based assay” (Antimicrob Agents Chemother, 2010).

The structures appear in SMILES notation. Counter-ions that a name gives are not always drawn.

A word on the IC50: it is the concentration that gives 50% inhibition. A high value points to a need for much substance.

For the experiment, the system named is Plasmodium falciparum. The experiment can be described thus: Antiplasmodial activity against Plasmodium falciparum 3D7 infected in RBCs by firefly luciferase reporter gene assay. It is filed as functional, organism-based. The settings on record: Plasmodium falciparum, 3D7. A digest of the protocol:
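Sorbitol-synchronised 3D7 expressing firefly luciferase from the HRPII promoter, at 1% late-ring parasitemia and 3% hematocrit in RPMI/albumax II medium. Sixteen 2-fold dilutions from 17 μM to 0.5 nM, 48 h at 37°C under 5% O2/5% CO2/N2. Bright-Glo luminescence is normalised to untreated infected and uninfected-RBC wells. IC50 by four-parameter logistic fit.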
Background: In a reporter assay the amount or activity of a reporter protein is the signal.
Molecule `NCCc1c[nH]cn1` [HISTAMINE] came in with an IC50 of 660 nM. In other words, the sub-micromolar range.

As for `Fc1ccc(C(CCCN2CCCCC2)c2ccc(F)cc2)cc1`, half-maximal inhibition (IC50) required 6000 nM. The molecule `Oc1ccccc1N1CCCC2CCCCC21` (stereo not given) returned an IC50 of 410 nM. Next, `CC(C)CN(C)c1nc(N)c(C(=O)N=C(N)N)nc1Cl` [5-(N-METHYL-N-ISOBUTYL)AMILORIDE]: 549 nM; `CC[C@]1(O)C[C@H]2CN(CCc3c([nH]c4ccccc34)[C@@](C(=O)OC)(c3cc4c(cc3OC)N(C=O)[C@H]3[C@@](O)(C(=O)OC)[C@H](OC(C)=O)[C@]5(CC)C=CCN6CC[C@]43[C@@H]65)C2)C1` [VINCRISTINE]: 1 nM; `CC[C@H]1CN2CCc3cc(OC)c(OC)cc3[C@@H]2C[C@@H]1C[C@H]1NCCc2cc(OC)c(OC)cc21` [EMETINE DIHYDROCHLORIDE HYDRATE]: 1 nM.

`C=CC[N+](C)(C)c1ccc(CCC(=O)CCc2ccc([N+](C)(C)CC=C)cc2)cc1` showed a 50% inhibitory concentration (IC50) of 107 nM. Against the preceding molecule, the IC50 is about 110-fold higher. Under `Oc1c(Cl)cccc1C1=NN=C(c2ccc(Cl)cc2)C1` stands 15000 nM.

As for `CN(Cc1ccccc1)c1cc(Br)cc(Br)c1O`, the IC50 was found to be 680 nM.

`N=C(N)c1ccc(OCCCCCOc2ccc(C(=N)N)cc2)cc1`: the IC50 is 42 nM. Compared with the last molecule, the IC50 is about 16-fold lower. Under `CCCN(CC1CC1)c1cc(Cl)cc(Cl)c1O` stands 330 nM; under `O=C(Nc1ccccc1)N1CCN(CCCC(c2ccc(F)cc2)c2ccc(F)cc2)CC1`, 7300 nM; under `CC1CCCN(c2cccc(Br)c2O)C1` (stereo not given), 130 nM. Next, `Fc1ccc(C(CCCN2CCCC2)c2ccc(F)cc2)cc1`: 12000 nM; `O=C1CCN(CCCC(c2ccc(F)cc2)c2ccc(F)cc2)CC1`: 5400 nM; `c1cc(CN2CCCCC2)cc(OCCCNc2nc3ccccc3s2)c1` [ZOLANTIDINE DIMALATE]: more than 22800 nM. Under `COc1ccc(O)c(N2CCCCC2)c1` stands 790 nM; under `Cc1ccnc(NS(=O)(=O)c2ccc(N)cc2)n1` [SULFAMERAZINE], 6 nM; under `CN/C(=N\CCSCc1nc[nH]c1C)NC#N` [CIMETIDINE], more than 22800 nM. `CCCc1nc2c(C)cc(-c3nc4ccccc4n3C)cc2n1Cc1ccc(-c2ccccc2C(=O)O)cc1` [TELMISARTAN] yielded a concentration for half-maximal inhibition (IC50) of 1610 nM. This counts as single-digit micromolar.

In turn, `CCN(CC)CCCC(C)Nc1c2ccc(Cl)cc2nc2ccc(OC)cc12` (stereo not given) [QUINACRINE DIHYDROCHLORIDE] registered an IC50 of 1 nM. Under `Clc1ccc(CNC2CCN(Cc3ccccc3)CC2)cc1` stands 250 nM. With `CCCN1CCC(NCC(c2ccccc2)c2ccccc2)CC1`, 490 nM corresponded to half-maximal inhibition (IC50).

Take `Oc1c(Cl)cccc1C1=NN=C(c2ccc(F)cc2)C1`: inhibition was half-maximal at 1500 nM (IC50). Under `O=S(=O)(c1ccccc1)N1CCN(CCCC(c2ccc(F)cc2)c2ccc(F)cc2)CC1` stands 3000 nM. Next, `N/C(=N\C(=O)c1nc(Cl)c(N)nc1N)NCc1ccccc1` [BENZAMIL HYDROCHLORIDE]: 217 nM. Next, `CC[C@]1(O)C[C@@H]2CN(CCc3c([nH]c4ccccc34)[C@@](C(=O)OC)(c3cc4c(cc3OC)N(C)[C@H]3[C@@](O)(C(=O)OC)[C@H](OC(C)=O)[C@]5(CC)C=CCN6CC[C@]43[C@@H]65)C2)C1` [VINBLASTINE]: 2 nM; `c1ccc(CCN2CCC(NC3CCCCC3)CC2)cc1`: 890 nM.

Regarding `O=c1ccc2ccccc2[nH]1` [OXYQUINOLINE HEMISULFATE], inhibition was half-maximal at 1140 nM (IC50). The IC50 values of the last two molecules are within 1.5-fold of each other. For `COc1ccc(CCN2CCC(Nc3nc4ccccc4n3Cc3ccc(F)cc3)CC2)cc1` [ASTEMIZOLE], inhibition was half-maximal at 254 nM (IC50). Next, `O[Si](CCCN1CCCCC1)(c1ccc(F)cc1)C1CCCCC1` (stereo not given): 4 nM; `CCN(CC)CCCC(c1ccc(F)cc1)c1ccc(F)cc1`: 5700 nM; `CC(=O)N(C1=C(N2CCCCC2)C(=O)c2ccccc2C1=O)C1CCCCC1`: 5400 nM. Next, `CC1CCCN(c2cc(Cl)cc(Cl)c2O)C1` (stereo not given): 110 nM; `Clc1cccc(CNC2CCN(Cc3ccccc3)CC2)c1`: 1100 nM.
